{"source": "ChEMBL document CHEMBL5357047", "about": "“The development of thymol-isatin hybrids as broad-spectrum antibacterial agents with potent anti-MRSA activity” (RSC Med Chem, 2024)", "key": {"[1]": {"experiment": "Toxicity against Galleria mellonella assessed as visible injury at 20 mg/kg measured every 12 hrs for 120 hrs", "type": "organism-based", "conditions": "in vivo", "summary_of_the_method": "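Uninfected Galleria mellonella larvae (0.2–0.4 g, ten per group) given 20 mg kg−1 compound, alongside untreated, PBS and PBS + 2% DMSO vehicle controls; held at 37 °C and checked every 12 h for 120 h. Larvae that turned black and gave no response to stimulus counted dead; percentage survival recorded.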"}, "Escherichia coli": {"system": "Escherichia coli", "experiment": "Antibacterial activity against clinically isolated Escherichia coli RBRJ013 assessed as inhibition of bacterial growth at 50 uM measured after 48 hrs by agar well diffusion method", "type": "functional", "conditions": "read-out: IZ"}, "Staphylococcus aureus [2]": {"system": "Staphylococcus aureus", "experiment": "Antibacterial activity against Methicillin-resistant Staphylococcus aureus ATCC 33591 assessed as inhibition of bacterial growth at 50 uM measured after 48 hrs by agar well diffusion method", "type": "functional", "conditions": "read-out: IZ", "summary_of_the_method": "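Agar well diffusion on Mueller Hinton agar seeded with bacteria at 0.5 McFarland. […] Incubated 48 h at 37 °C aerobically; zone of inhibition diameter (mm) measured. Triplicate.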"}, "Staphylococcus aureus [3]": {"system": "Staphylococcus aureus", "experiment": "Anti-biofilm activity against Methicillin-resistant Staphylococcus aureus assessed as biofilm volume/area at 1XMIC measured after 48 hrs by crystal violet staining based phase contrast microscopy (reference value: 18.37 +/-1.14 um3/um2)", "type": "functional"}, "Galleria mellonella": {"system": "Galleria mellonella", "experiment": "Modulation of immune response in MRSA-infected Galleria mellonella systemic infection model assessed as reduction in haemocytes in larva's circulating lymph at 10 mg/kg measured after 24 to 48 hrs by fluorescent microscopic analysis", "type": "functional, organism-based", "conditions": "time 24-48 hrs", "summary_of_the_method": "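Galleria mellonella larvae (0.2–0.4 g, ten per group) injected in the last proleg with MRSA, 5 × 10^8 cells per larva, then given 10 mg kg−1 compound; kept at 37 °C. Hemolymph collected on ice at 24 and 48 h post inoculation, diluted in PBS, counted with an automated cell counter and viewed with trypan blue (0.1%) under a fluorescent microscope.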"}, "Staphylococcus aureus [4]": {"system": "Staphylococcus aureus", "experiment": "Antibacterial activity against Staphylococcus aureus MTCC 740 assessed as inhibition of bacterial growth at 50 uM measured after 48 hrs by agar well diffusion method", "type": "functional", "conditions": "read-out: IZ"}, "[5]": {"molecular_target": "T1, 4,4'-diapophytoene synthase (Staphylococcus aureus) (UniProt A9JQL9)", "T1 sequence (whole entry)": "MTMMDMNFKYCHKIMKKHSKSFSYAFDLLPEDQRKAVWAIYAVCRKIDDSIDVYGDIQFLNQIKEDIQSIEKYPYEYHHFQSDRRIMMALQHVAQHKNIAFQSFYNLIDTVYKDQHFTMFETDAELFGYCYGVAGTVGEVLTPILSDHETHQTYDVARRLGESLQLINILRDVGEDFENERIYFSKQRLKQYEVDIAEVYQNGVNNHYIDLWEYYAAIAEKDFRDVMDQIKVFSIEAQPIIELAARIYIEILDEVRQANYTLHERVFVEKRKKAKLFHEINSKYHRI", "experiment": "Inhibition of CrtM in Methicillin-resistant Staphylococcus aureus assessed as inhibition of staphyloxanthin production by measuring reduction in 4,4'-diapophytoene level at 1/4XMIC measured after 24 hrs by spectroscopic analysis", "summary_of_the_method": "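Cells pelleted, PBS-washed, extracted overnight in methanol at 37 °C. Supernatant absorbance read at 462 nm (staphyloxanthin), 286 nm (4,4′-diapophytoene), 435 nm (4,4′-diaponeurosporene) or 455 nm (4,4′-diaponeurosporenic acid). % inhibition = (control − treated)/control × 100.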"}, "Staphylococcus aureus [6]": {"system": "Staphylococcus aureus", "experiment": "Anti-biofilm activity against Methicillin-resistant Staphylococcus aureus assessed as mean thickness of biofilm at 2XMIC measured after 48 hrs by crystal violet staining based phase contrast microscopy (reference value: 15.03+/-1.63 um)", "type": "functional"}, "Enterococcus faecalis": {"system": "Enterococcus faecalis", "experiment": "Antibacterial activity against Enterococcus faecalis MTCC 439 assessed as inhibition of bacterial growth at 50 uM measured after 48 hrs by agar well diffusion method", "type": "functional", "conditions": "read-out: IZ"}}, "note": "The source made the active and inactive calls. The rule behind the calls is not given here."}
{"smiles": "Cc1ccc(C(C)C)c(OCc2cn(CCCN3C(=O)C(=O)c4ccccc43)nn2)c1", "values": [{"measurement": "Activity", "setting": "[1]", "value": "Non-Toxic"}, {"measurement": "zone of inhibition at 50 µM", "setting": "Escherichia coli", "value": 20.3, "unit": "mm"}, {"measurement": "zone of inhibition at 50 µM", "setting": "Staphylococcus aureus [2]", "value": 27.5, "unit": "mm"}, {"measurement": "Activity", "setting": "Staphylococcus aureus [3]", "value": 1.57, "unit": "um3/um2"}, {"measurement": "Activity", "setting": "Galleria mellonella", "value": "Active"}, {"measurement": "zone of inhibition at 50 µM", "setting": "Staphylococcus aureus [4]", "value": 28.6, "unit": "mm"}, {"measurement": "inhibition", "setting": "[5]", "value": 86, "unit": "%"}, {"measurement": "Activity", "setting": "Staphylococcus aureus [6]", "value": 0.16, "unit": "um"}, {"measurement": "zone of inhibition at 50 µM", "setting": "Enterococcus faecalis", "value": 18.5, "unit": "mm"}]}
